Results of several laboratories.
Lines come from different studies, so protocols differ.
RAF1 Y340D/Y341D: RAF proto-oncogene serine/threonine-protein kinase (RAF1, Homo sapiens, UniProt P04049, Y340D/Y341D)
RAF1: RAF proto-oncogene serine/threonine-protein kinase (RAF1, Homo sapiens, UniProt P04049)

CC(C)(C)c1nc2c(s1)c1nc(N)ncc1c1ccc(NS(=O)(=O)c3c(F)cccc3F)c(F)c12
remaining activity (RAF1 Y340D/Y341D; enzyme activity, inhibitor, radiometric; 1 µM): 9%

CCN(CC)CCNC(=O)c1c(C)[nH]c(/C=C2\C(=O)Nc3ccc(F)cc32)c1C
remaining signal (RAF1; cell-free assay; 0.5 µM): 110%

C=CC(=O)Nc1cc(Nc2nccc(Nc3cc(Cl)c(F)cc3C(C)(C)O)n2)c(OC)cc1N1CC[C@@H](N(C)C)C1
inhibition (RAF1; enzyme activity, inhibitor; 1 µM): 10%

Cc1sc(C(=O)NC2COC2)cc1-n1cc(NC(=O)Nc2c(F)cccc2Cl)cn1
remaining activity (RAF1; enzyme activity, inhibitor; 10 µM): 92.6%

CCOCCn1cc(C(=O)Nc2ccc(-n3nc(-c4cccnc4)cc3C(F)(F)F)cn2)ccc1=O
remaining binding (RAF1; cell-free assay, competition with immobilised ligand; 1 µM): 100%

O=C1Nc2ccc(Cl)cc2C1=Cc1cc(Cl)c(O)c(Cl)c1
remaining signal (RAF1; cell-free assay; 0.5 µM): 6.93%

Cc1ccc(Nc2nccc(N(C)c3ccc4c(C)n(C)nc4c3)n2)cc1S(N)(=O)=O
inhibition (RAF1; enzyme activity, inhibitor; 10 µM): 96%

Cc1cc(-n2nc(Cc3cc(F)cc(C(F)(F)F)c3)nc2C)ccc1C(N)=O
remaining binding (RAF1; cell-free assay, competition with immobilised ligand; 1 µM): 87%

Nc1ncnc2occ(-c3ccc(NC(=O)Nc4cc(C(F)(F)F)ccc4F)cc3)c12
remaining signal (RAF1; cell-free assay, inhibitor; 20 µM): 0%

Cc1[nH]c(/C=C2\C(=O)Nc3ccc(F)cc32)c(C)c1C(=O)N[C@H]1CCN(C(=O)N(C)C)C1
remaining activity (RAF1; enzyme activity, inhibitor; 1 µM): 100%

COc1cc(-c2cc(-c3ccc(N4CCNCC4)cc3)cnc2N)cc(OC)c1OC
inhibition (RAF1; enzyme activity, inhibitor; 0.1 µM): 2%

CCCOc1ccc(OC)c(F)c1C(=O)c1ccc(C(=O)N[C@@H]2CNC[C@H]2NC(=O)c2ccc3[nH]ncc3c2)cc1
remaining activity (RAF1; enzyme activity, inhibitor; 10 µM): 109%

CC(C)(O)[C@H]1CC[C@H](Nc2ccc3ncc(-c4cccc(C(F)(F)F)c4)n3n2)CC1
remaining activity (RAF1; enzyme activity, inhibitor; 1 µM): 91.6%

c1nc2c(Nc3ccc4c(c3)OCCO4)nc(Nc3ccc4c(c3)OCCO4)nc2[nH]1
activity vs control (RAF1; enzyme activity, inhibitor; 10 µM): 95%

CN(C)C1CCN(CC#Cc2nn(C3CCCC3)c3nc(NCc4ccccc4)ncc23)C1 (stereo not shown)
inhibition (RAF1 Y340D/Y341D; enzyme activity, inhibitor, FRET; 10 µM): 3%

Nc1c(C(=O)NCc2ccc(C(=O)NCCCC3CCCCC3)cc2)cnn1-c1ccccc1
remaining binding (RAF1; cell-free assay, competition with immobilised ligand; 0.1 µM): 100%

CCOc1cc(-c2nncn2C)ccc1Nc1ncc2cc(C)nc(NCC(C)(C)C)c2n1
inhibition (RAF1 Y340D/Y341D; cell-free assay, TR-FRET; 1 µM): ≤ 15%

CSc1nc(C)c(-c2ccnc(Nc3ccc(N4CCOCC4)cc3)c2)[nH]1
inhibition (RAF1; enzyme activity, inhibitor; 10 µM): 64.1%

O=C(O)c1cc(-c2ccc(C3CCNCC3)cc2)c2ccc(-c3ccc(C(F)(F)F)cc3)cc2c1
remaining binding (RAF1; cell-free assay, competition with immobilised ligand; 1 µM): 70%

CNc1cccc2cc(C(=O)Nc3ccc(C(=O)O)cc3)c(=O)[nH]c12
inhibition (RAF1; enzyme activity, inhibitor; 10 µM): 6.9%

CN1CC(Oc2cnc(C#N)cc2-c2ccn3nc(NC(=O)C4CC4)cc3c2)C1
inhibition (RAF1; enzyme activity, inhibitor; 1 µM): 2%

COc1cc2ncnc(Nc3ccc(Oc4ccccc4)cc3C)c2cc1OC
inhibition (RAF1 Y340D/Y341D; enzyme activity, inhibitor; 1 µM): 27%

COc1cc2c(N3CCN(C(=O)Nc4ccc(OC(C)C)cc4)CC3)ncnc2cc1OCCCN1CCCCC1
remaining signal (RAF1; cell-free assay; 0.5 µM): 96.7%

CN(C)C(=O)Cn1cc(-c2nc(C3(c4ccc(-c5cnc(N)nc5)cc4)CC3)no2)cn1
remaining binding (RAF1; cell-free assay, competition with immobilised ligand; 1 µM): 100%

CCN(CC)CCNC(=O)c1c(C)[nH]c(/C=C2\C(=O)Nc3ccc(F)cc32)c1C
remaining activity (RAF1; enzyme activity, inhibitor; 1 µM): 95%

C[C@@H]1CN(c2cc(-c3nn(C)c4ccc(OC5(C)CC5)cc34)ncn2)C[C@H](C)O1
remaining binding (RAF1; cell-free assay, competition with immobilised ligand; 1 µM): 100%

C[S+]([O-])c1ccc(-c2nc(-c3ccncc3)c(-c3ccc(F)cc3)[nH]2)cc1 (stereo not shown)
remaining signal (RAF1; cell-free assay; 0.5 µM): 41.1%

CNC(=O)Nc1ccc2c(c1)CC[C@@]21OC(=O)N(CC(=O)N(Cc2ccc(F)cc2)[C@@H](C)C(F)(F)F)C1=O
remaining binding (RAF1; cell-free assay, competition with immobilised ligand; 1 µM): 100%

CNCc1ccc(-c2cc(-c3nc(-c4ccc(S(=O)(=O)C(C)C)cc4)cnc3N)on2)cc1
inhibition (RAF1; enzyme activity, inhibitor; 0.4 µM): 0%

C[C@H](NC(=O)c1cnc2n1[C@](C)(Cc1ccc(C#N)cc1)C(=O)N2c1cc(Cl)c(F)c(Cl)c1)C(=O)NC1(c2ccccn2)CC1
remaining binding (RAF1; cell-free assay, competition with immobilised ligand; 1 µM): 100%

O=C(CSc1nc2nccnc2c(=O)n1CCc1ccccc1)Nc1nccs1
inhibition (RAF1 Y340D/Y341D; enzyme activity, inhibitor; 10 µM): 3%
